Shown are actives, neighbours in structure and some others; about 1.5% of the full set was active somewhere.
APJ agonist: agonists of human APJ apelin receptor | CHO-K1 APJ PathHunter beta-arrestin, luminescence; 0% DMSO wells, 100% apelin | activation, % at 20 µM | 330,000 tested, 0.11% active;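 active means activation more than six SD over the plate average, tested at 20 µM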;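 further: 0% = DMSO alone and 100% = apelin-13 at 10 nM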
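Incubation: overnight seeding, 90 min compound at 25 °C, 1 h detection; test system: PathHunter CHO-K1 APJ (AGTRL-1) beta-arrestin reporter cells; amount: 1000 cells/well; doses: one dose, 20 µM compound, 1% DMSO; measured by: beta-gal luminescence; measure: agonist-driven arrestin binding to APJ; benchmarks: negative DMSO alone, positive Apelin-13 at 10 nM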
CCR6 antagonist: CCR6 (human) receptor antagonism | 340,000 tested, 0.49% active | AID 493098 | CHO-K1 CCR6 PathHunter beta-arrestin, luminescence, CCL20-stimulated | P51684 | inhibition, % at 20 µM;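 active means compounds whose inhibition of the agonist-driven luminescence signal at 20 µM reaches about 50%, limit read from the data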;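 further: cells stimulated with CCL20 at 14 nM final; plate controls were DMSO with CCL20 for no effect and DMSO without agonist for full effect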
APJ antagonist: APJ receptor antagonism; inhibition, % at 20 µM; P35414; 330,000 tested, 0.32% active; CHO-K1 APJ beta-arrestin complementation, luminescence;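 active means inhibition above about 40% at 20 µM, limit read from the data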;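 further: cells challenged with 10 nM apelin-13 agonist together with compound; plate controls were apelin-13 plus DMSO wells for no effect and DMSO wells lacking apelin-13 for full effect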
CXCR6 inh: CXCR6 (human) receptor inhibition; O00574; CHO-K1 PathHunter CXCR6 beta-arrestin, luminescence; inhibition, % at 20 µM; 360,000 tested, 0.36% active; AID 602244; in the data active means inhibition above about 34%, passing the limit was not always enough;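 further: antagonist mode with CXCL16 agonist at 10 nM final; 0% = 10 nM CXCL16 with DMSO and 100% = unstimulated wells without agonist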
EBI2 block: EBI2 (human) antagonism; P32249; EBI2 beta-arrestin recruitment, luminescence, 7a,25-OHC stimulated; inhibition, % at 5 µM; 360,000 tested, 0.81% active; in the data active means inhibition above about 38%;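 further: enzyme fragment complementation signal reports receptor beta-arrestin coupling in cells; 0% = agonist plus DMSO wells and 100% = wells without agonist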
Target sequence (P32249 whole entry, looked up, the tested form may be a part): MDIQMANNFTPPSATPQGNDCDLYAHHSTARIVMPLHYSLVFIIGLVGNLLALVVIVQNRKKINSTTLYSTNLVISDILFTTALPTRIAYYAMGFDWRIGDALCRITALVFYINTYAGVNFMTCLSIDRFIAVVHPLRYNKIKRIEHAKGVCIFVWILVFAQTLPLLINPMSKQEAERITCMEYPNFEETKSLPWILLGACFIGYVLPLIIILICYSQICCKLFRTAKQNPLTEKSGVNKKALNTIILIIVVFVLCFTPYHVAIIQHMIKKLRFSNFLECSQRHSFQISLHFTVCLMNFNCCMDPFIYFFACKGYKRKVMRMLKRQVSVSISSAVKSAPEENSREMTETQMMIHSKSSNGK
EBI2 antag conf: confirmation of human EBI2 receptor antagonists. shares compounds with EBI2 block. EBI2 beta-arrestin luminescence, 7a,25-OHC antagonism. inhibition, % at 5 µM. 2,400 tested, 29% active;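 active means inhibition of at least 50%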
EBI2 agonist: EBI2 agonism counter-screen. EBI2-expressing cells, agonist mode, luminescence, 60 min; 0% vehicle, 100% 7α,25-dihydroxycholesterol control. activation, % at 5 µM. 2,400 tested, under 10 active. shares compounds with EBI2 block;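 active means activation of at least 50%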
bGal counter: counter-screen for EBI2 antagonists: E. coli beta-galactosidase inhibition; inhibition, % at 5 µM; AID 652176; 2,400 tested, 1% active; purified beta-galactosidase, luminescent Galacton Star, 15 min; shares compounds with EBI2 block;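 active means replicate-average signal at least 3 plate SD below neutral wells, shown as high inhibition, flagging enzyme-inhibiting false positives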;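 further: 0% = DMSO wells with enzyme and 100% = wells lacking enzyme; higher means stronger loss of beta-gal luminescence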
The depositor's hits bear a star; nt = not tested or not shown.

SMILES	APJ agonist	CCR6 antagonist	APJ antagonist	CXCR6 inh	EBI2 block	EBI2 antag conf	EBI2 agonist	bGal counter
O=C(c1ccco1)N1CCN(C(=O)c2cc3c(=O)oc4ccccc4c3s2)CC1	nt	-28.5	nt	-0.5	80.5*	60.9*	0.9	-4.1
Cc1cc(C)c(S(=O)(=O)N2CCCC(C(=O)NC3CC3)C2)c(C)c1 (stereo unspecified)	-6.0	13.2	-30.7	-2.1	2.3	nt	nt	nt
CCC(CO)Nc1nc2ccc(Cl)cc2c2ccccc12 (stereo unspecified)	0.4	-14.1	-3.0	-4.0	-11.6	nt	nt	nt
COc1cc(/C=N/NS(=O)(=O)c2ccc(C)c([N+](=O)[O-])c2)ccc1O	1.3	5.5	23.7	10.5	-1.5	nt	nt	nt
Fc1ccc(Nc2ccc(-c3ccc(F)cc3)nn2)cc1	-1.9	8.1	-14.4	-1.2	59.9*	28.1	-1.3	-7.5
CCn1c(SCC(=O)NCCc2ccc(Cl)cc2)nnc1-c1cccs1	-4.4	-3.7	12.9	8.3	63.5*	34.0	-1.2	-15.2
O=C(CSc1nnc(-c2ccncc2)n1Cc1ccccc1)NCCc1ccccc1	-1.8	11.5	21.2	11.9	52.9*	39.6	0.4	9.3
O=C(CN1C(=O)C2C3C=CC(C3)C2C1=O)OCC(=O)c1ccc([N+](=O)[O-])cc1 (stereo unspecified)	-0.4	1.4	-19.9	-9.3	-16.7	nt	nt	nt
COc1ccc2cc(C(=O)N3CCN(c4ccc(F)cc4)CC3)[nH]c2c1	-3.6	-12.2	-3.4	-6.5	63.7*	50.4*	-0.5	-15.6
CN(C)C(CNC(=O)C1CCN(S(=O)(=O)c2cc(Cl)ccc2Cl)CC1)Cc1ccccc1 (stereo unspecified)	nt	15.2	nt	6.0	-0.4	nt	nt	nt
Cc1cc(C)c(N2C(=O)CC(Sc3ccccc3N)C2=O)c(C)c1 (stereo unspecified)	nt	nt	nt	7.1	-14.2	nt	nt	nt
COc1ccc(/C=N/n2cnn(Cc3ccccc3Cl)c2=S)cc1	0.0	14.6	-11.2	9.9	48.9*	45.4	-0.9	-10.8
Cc1ccnc(NC(=O)c2oc3ccccc3c2C)c1	1.3	15.7	6.7	-3.8	11.2	nt	nt	nt
COC(=O)C1=C(CN2CCN(C)CC2)NC(=O)NC1c1cc(C)ccc1C (stereo unspecified)	0.2	-11.6	22.4	-5.4	-13.7	nt	nt	nt
O=C(NCCNC(=O)c1ccccn1)c1ccc(-c2ccccc2)cc1	1.1	-8.6	-27.7	3.1	5.5	nt	nt	nt
COc1cc2c(=O)n(CCC(=O)NCC3CCCO3)c(=O)n(CC(=O)Nc3ccccc3C)c2cc1OC (stereo unspecified)	-1.8	-9.1	15.7	-10.4	3.9	nt	nt	nt
CCOc1nc2cnccc2n(CC(=O)Nc2ccc(C)c(C)c2)c1=O	2.1	11.2	17.7	1.0	0.6	nt	nt	nt
COc1ccc(CN2CCN(C(=O)c3ccc(-c4ccccc4)cc3)CC2)c(OC)c1OC	-0.6	-0.8	-9.9	-4.2	68.4*	49.4	-0.2	-18.9
CCn1c(-c2ccccc2Cl)nn(CC(=O)NCCc2ccccc2)c1=S	-0.5	9.6	8.5	-3.0	56.6*	31.1	-1.3	-6.4
Cc1ccc(C(=O)CNc2ccc(Cl)cc2)cc1	-6.1	71.1*	101.9*	52.7*	57.1*	75.8*	-3.1	2.1
CCCC1NC(=O)c2cc3ccccc3cc2-n2c1nc1cc(Cl)ccc1c2=O (stereo unspecified)	nt	nt	nt	5.0	53.2*	50.5*	-0.3	6.1
COCCNc1nc(NCCOc2ccccc2)c2sc(-c3ccccc3)cc2n1	nt	nt	nt	9.4	47.3*	45.0	-0.2	6.3
O=C(N/N=C(\c1ccccc1)c1cccnc1)c1ccc(O)cc1	-3.4	11.7	0.8	0.8	-6.5	nt	nt	nt
Cc1cccc(N2CCN(C(=O)/C=C/c3cccs3)CC2)c1C	-3.6	9.2	14.3	2.0	84.9*	57.5*	-0.7	-13.0
Cc1ccc(SCCNC(=O)c2ccc(C)c(S(=O)(=O)Nc3cccc(C)c3)c2)cc1	-0.6	16.8	-14.2	13.7	42.1	nt	nt	nt
O=C(O)c1cscc1-c1cccc2ccccc12	nt	nt	nt	-7.5	2.3	nt	nt	nt
